Assay outcomes: PubChem BioAssay, Johns Hopkins Ion Channel Center
Rows were chosen to be rich in hits. Some 3.5% of all compounds tested hit in one or more screens of this group.
RGS4 act – RGS4 potentiation or activation. HEK293 M3R/inducible RGS4, carbachol calcium flux Fluo4; stronger effect = lower value. B-score at 10 µM. actives 0.92% (n = 310,000). AID 463111;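 active means B-score of the integrated calcium signal more than 4 SD below the library mean, with starting fluorescence not abnormally high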;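 further: negative B-score means reduced calcium response which marks RGS4 activation or potentiation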
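Material: Inducible-RGS4 HEK293 cells carrying M3 receptor; also added: carbachol at ECmax as muscarinic agonist stimulus; incubation: compound preincubation 20 min at room temperature before agonist; signal: Fluo4-AM (2 µM) calcium-flux fluorescence, kinetic read; measure: integrated calcium ratio converted to B score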
MrgX1 ag – human MrgX1 receptor agonism, primary screen. actives 0.44% (n = 310,000). AID 588627. B-score at 10 µM. Q96LB2. MrgX1-HEK293 cells, Fluo-4 calcium fluorescence, agonist mode; stronger effect = higher value;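 active means calcium response B-score plate-corrected fluorescence ratio at least 3 library SD, with starting fluorescence B-score inside 5 SD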
Target sequence (Q96LB2 whole entry, looked up): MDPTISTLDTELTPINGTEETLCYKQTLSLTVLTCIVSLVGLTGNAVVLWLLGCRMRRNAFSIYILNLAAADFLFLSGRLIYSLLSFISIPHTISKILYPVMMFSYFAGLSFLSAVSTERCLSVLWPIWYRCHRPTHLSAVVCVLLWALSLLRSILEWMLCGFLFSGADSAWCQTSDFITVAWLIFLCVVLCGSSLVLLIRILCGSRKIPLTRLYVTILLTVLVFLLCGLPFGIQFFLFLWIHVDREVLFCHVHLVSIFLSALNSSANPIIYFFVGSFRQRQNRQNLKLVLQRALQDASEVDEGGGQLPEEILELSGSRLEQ
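Test system: Stable human MrgX1 HEK293 cell line | Schedule: Overnight plating before 1 h dye loading | Read-out basis: Baseline-normalised fluorescence change ratio, B-scored | Detection: Kinetic calcium dye fluorescence, Fluo-4 NW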
MrgX1 allo act – allosterically activates human MrgX1 receptor signaling | AID 588675 | actives 0.63% (n = 310,000) | B-score at 10 µM | MrgX1-HEK293, Fluo-4 calcium flux, FDSS; stronger effect = higher value;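 active means plate-corrected calcium response at least 3 library SD above typical, normal starting fluorescence, not activating the receptor alone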;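 further: compound read alongside a low EC10 to EC30 dose of BAM8-22 agonist; peak minus trough fluorescence over baseline measured at the second addition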
RGS4 inh – inhibitors of human RGS4 | P49798 | HEK293 M3R/RGS4 inducible, Fluo-4 calcium flux; stronger effect = higher value; triggered by carbachol at its EC20 | B-score at 10 µM | actives 0.45% (n = 310,000);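 active means B-score, a plate-corrected calcium signal, over three deviations above library mean, with baseline fluorescence within five deviations of library mean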;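 further: RGS4 expression induced by doxycycline in cells with stable M3 receptor; B-score is computed from the integrated fluorescence ratio over baseline after carbachol; higher B-score means a larger calcium signal and so more RGS4 inhibition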
Target sequence (P49798 whole entry, looked up): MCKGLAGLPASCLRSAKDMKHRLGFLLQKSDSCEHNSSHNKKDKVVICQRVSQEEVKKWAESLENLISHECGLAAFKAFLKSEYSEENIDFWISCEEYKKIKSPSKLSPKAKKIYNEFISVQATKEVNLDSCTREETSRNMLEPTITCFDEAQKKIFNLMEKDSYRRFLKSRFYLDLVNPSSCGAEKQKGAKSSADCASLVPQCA
MrgX1 antag – human MrgX1 receptor antagonism, primary screen | Q96LB2 | MRGX1-HEK293 calcium flux, Fluo-4, BAM8-22 antagonism; stronger effect = lower value | B-score at 10 µM | actives 1.3% (n = 310,000) | AID 588676;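 active means calcium-response B-score plate-corrected more than 3 library SD below zero, starting fluorescence within 5 deviations, no agonist response on first addition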;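 further: peak minus trough fluorescence over baseline after final BAM8-22 challenge near maximal dose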
MrgX1 ag confirm – human MrgX1 agonism, re-confirmation screen. shares compounds with MrgX1 ag. AID 602412. MrgX1-HEK293, Fluo-4 calcium fluorescence, FDSS. actives 78% (n = 600). activation, % at 10 µM;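 active means calcium signal rise, corrected for plate position, at least 3 library SD high, with starting brightness within 5 such deviations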
HEK293 Ca flux – MrgX1 antagonist counter-screen hit in parental HEK293 cells; shares compounds with MrgX1 antag; Fluo-4 calcium fluorescence, FDSS; fluorescence ratio F(max-min)/F0 at 10 µM; actives 2% (n = 4,000);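 active means duplicate-averaged calcium fluorescence ratio at least three times the standard deviation of buffer wells, a nonspecific response in parental cells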
HEK293 Ca counter – activity in parental HEK293 cells without MrgX1 | fluorescence ratio F(max-min)/F0 at 10 µM | AID 624114 | actives 0.4% (n = 4,000) | parental HEK293 calcium flux, Fluo-4 fluorescence ratio; stronger effect = higher value | shares compounds with MrgX1 antag;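 active means calcium fluorescence ratio, averaged over duplicates, at least 3 SD of the buffer-well ratio, meaning a nonspecific response in receptor-free cells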;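 further: untransfected parental HEK293 lacking MrgX1 used as counterscreen for MrgX1 allosteric activators; fluorescence change taken during the second addition on a kinetic imager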
HEK293 Ca cntr2 – counter-screen for MrgX1 activators: effect in parental HEK293 cells | actives 8.7% (n = 4,000) | Fluo-4 calcium fluorescence (FDSS); stronger effect = higher value | fluorescence ratio F(max-min)/F0 at 10 µM | shares compounds with MrgX1 antag;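 active means calcium fluorescence ratio at least three times the spread of buffer wells, meaning a non-specific response in parental cells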
Hits are given with their value.

For COc1ccc(C)cc1N(CC(=O)N1CCCCCC1)S(=O)(=O)c1ccc(C)cc1 the results were RGS4 act inactive, MrgX1 ag 37.1, MrgX1 allo act inactive, RGS4 inh inactive, MrgX1 antag inactive, MrgX1 ag confirm 198.4%, HEK293 Ca flux inactive, HEK293 Ca counter inactive and HEK293 Ca cntr2 inactive.
O=C(NC1CC1)C1CCN(C2CCN(C(=O)/C=C/c3cccc(F)c3F)CC2)CC1 was read as RGS4 act inactive, MrgX1 ag inactive, MrgX1 allo act inactive, RGS4 inh inactive and MrgX1 antag inactive.
OCC[C@@H]1C[C@@H](O)[C@H](O)[C@]2(CCc3ccccc3O2)O1 was read as RGS4 act inactive, MrgX1 ag inactive, MrgX1 allo act inactive, RGS4 inh inactive and MrgX1 antag inactive.
`C=CCSC(=S)NC1CCS(=O)(=O)C1` (stereo not given) gave RGS4 act inactive, MrgX1 ag 31, MrgX1 allo act inactive, RGS4 inh inactive, MrgX1 antag inactive, MrgX1 ag confirm inactive, HEK293 Ca flux inactive, HEK293 Ca counter inactive and HEK293 Ca cntr2 inactive.
Screening COc1ccccc1C(=O)NNC(=S)NC(=O)c1cc(OC)c(OC)c(OC)c1 returned RGS4 act inactive, MrgX1 ag 101, MrgX1 allo act inactive, RGS4 inh inactive, MrgX1 antag inactive, MrgX1 ag confirm 453%, HEK293 Ca flux inactive, HEK293 Ca counter inactive and HEK293 Ca cntr2 93.
For O=C(N=Nc1c(O)[nH]c2ccc(F)cc12)C1COc2ccccc2O1 (stereo not given) the results were RGS4 act inactive, MrgX1 ag inactive, MrgX1 allo act inactive, RGS4 inh inactive and MrgX1 antag inactive.
O=C1C2CC=C(Cl)CC2C(=O)N1CCN1CCOCC1 (stereo not given) was read as RGS4 act inactive, MrgX1 ag inactive, MrgX1 allo act inactive, RGS4 inh inactive and MrgX1 antag inactive.
`O=C(N/N=C/c1cc([N+](=O)[O-])cc(Br)c1O)C12CC3CCC(CC(C3)C1)C2` gave RGS4 act inactive, MrgX1 ag 73, MrgX1 allo act inactive, RGS4 inh inactive, MrgX1 antag inactive, MrgX1 ag confirm 175%, HEK293 Ca flux inactive, HEK293 Ca counter inactive and HEK293 Ca cntr2 92.
`O=C(Nc1ccnn1C1CCN(Cc2cc3ccccc3[nH]2)CC1)C1CCOC1` (stereo not given) gave RGS4 act inactive, MrgX1 ag 29, MrgX1 allo act inactive, RGS4 inh inactive, MrgX1 antag inactive, MrgX1 ag confirm 339%, HEK293 Ca flux inactive, HEK293 Ca counter inactive and HEK293 Ca cntr2 73.
For CN(C(=O)CSc1nnc(-c2ccncc2)n1Cc1ccccc1)C1CCS(=O)(=O)C1 (stereo not given) the results were RGS4 act inactive, MrgX1 ag inactive, MrgX1 allo act inactive, RGS4 inh inactive and MrgX1 antag inactive.
Screening NCCC(=O)N1c2ccccc2Sc2ccc(Cl)cc21 returned RGS4 act inactive, MrgX1 ag 78.5, MrgX1 allo act inactive, RGS4 inh inactive, MrgX1 antag inactive, MrgX1 ag confirm 243.6%, HEK293 Ca flux inactive, HEK293 Ca counter inactive and HEK293 Ca cntr2 inactive.
CCCCCCCC1CC(CSC(=N)N)OC1=O (stereo not given) was read as RGS4 act inactive, MrgX1 ag 41, MrgX1 allo act inactive, RGS4 inh inactive, MrgX1 antag inactive, MrgX1 ag confirm 164%, HEK293 Ca flux inactive, HEK293 Ca counter inactive and HEK293 Ca cntr2 inactive.
Cn1cccc1CC(=O)N/N=C/c1ccc(C(C)(C)C)cc1 was read as RGS4 act inactive, MrgX1 ag inactive, MrgX1 allo act inactive, RGS4 inh inactive and MrgX1 antag inactive.
Screening CC(C)C[C@H]1CN=C(Nc2ccccc2)N1CCc1ccc(F)cc1 returned MrgX1 ag 120, MrgX1 allo act inactive, MrgX1 antag inactive, MrgX1 ag confirm 574.5%, HEK293 Ca flux inactive, HEK293 Ca counter inactive and HEK293 Ca cntr2 106.
COc1cc(SC)ccc1C(=O)Nc1ccc(Cl)cn1 was read as RGS4 act inactive, MrgX1 ag 40.2, MrgX1 allo act inactive, RGS4 inh inactive, MrgX1 antag inactive, MrgX1 ag confirm inactive, HEK293 Ca flux inactive, HEK293 Ca counter inactive and HEK293 Ca cntr2 inactive.
`Cc1ccc(CNc2ccc3c(c2)ncn3C(C)C)cc1` gave RGS4 act inactive, MrgX1 ag 33, MrgX1 allo act inactive, RGS4 inh inactive, MrgX1 antag inactive, MrgX1 ag confirm 352%, HEK293 Ca flux inactive, HEK293 Ca counter inactive and HEK293 Ca cntr2 80.
Screening Cc1ccc(C(=O)NNC(=S)NC(=O)COc2ccccc2)cc1 returned RGS4 act inactive, MrgX1 ag 109, MrgX1 allo act inactive, RGS4 inh inactive, MrgX1 antag inactive, MrgX1 ag confirm 617.5%, HEK293 Ca flux inactive, HEK293 Ca counter inactive and HEK293 Ca cntr2 116.
Screening CC12CCC3(CO)COC(c4ccccc4O1)C2C3 (stereo not given) returned RGS4 act inactive, MrgX1 ag inactive, MrgX1 allo act inactive, RGS4 inh inactive and MrgX1 antag inactive.
Screening N=C(N)SCc1ccc(Cl)cc1Cl returned RGS4 act inactive, MrgX1 ag 39, MrgX1 allo act inactive, RGS4 inh inactive, MrgX1 antag inactive, MrgX1 ag confirm 219%, HEK293 Ca flux inactive, HEK293 Ca counter inactive and HEK293 Ca cntr2 inactive.
`Cc1cc(N2CCC(C)CC2)nc(NCc2ccccc2)n1` gave RGS4 act -7, MrgX1 ag 46, MrgX1 allo act inactive, RGS4 inh inactive, MrgX1 antag inactive, MrgX1 ag confirm 148%, HEK293 Ca flux inactive, HEK293 Ca counter inactive and HEK293 Ca cntr2 inactive.
For CN1CCCC1CCNc1ccc2sc3ccccc3c(=O)c2c1 (stereo not given) the results were RGS4 act inactive, MrgX1 ag 50, MrgX1 allo act inactive, RGS4 inh inactive, MrgX1 antag inactive, MrgX1 ag confirm 424%, HEK293 Ca flux inactive, HEK293 Ca counter inactive and HEK293 Ca cntr2 118.
Screening COc1ccc(S(=O)(=O)N2CCCC(C(=O)N3CCOCC3)C2)cc1OC (stereo not given) returned RGS4 act inactive, MrgX1 ag inactive, MrgX1 allo act inactive, RGS4 inh inactive and MrgX1 antag inactive.
Screening COC(=O)c1cc(S(=O)(=O)NCc2cccs2)c[nH]1 returned RGS4 act inactive, MrgX1 ag inactive, MrgX1 allo act inactive, RGS4 inh inactive and MrgX1 antag inactive.
CCCN(CCC)C(=O)c1oc2ccccc2c1NC(=O)Cc1cccc(OC)c1 was read as RGS4 act inactive, MrgX1 ag inactive, MrgX1 allo act inactive, RGS4 inh inactive and MrgX1 antag inactive.
